Experimental data reported in ChEMBL document CHEMBL4184148 (Bioorg Med Chem Lett, 2017).

Experiments:
[1] = test system: Phosphatidylinositol 4,5-bisphosphate 3-kinase catalytic subunit alpha isoform (Homo sapiens), P42336 [E542K]; assay: Binding affinity to human partial length PIK3CA E542K mutant (R108 to N1068 residues) expressed in HEK293 cells at 1 uM by Kinomescan method relative to control; type: cell-based
[2] = molecular target: Focal adhesion kinase 1 (Homo sapiens) (UniProt Q05397); assay: Binding affinity to wild-type human partial length FAK (D402 to R696 residues) expressed in Escherichia coli BL21 at 1 uM by Kinomescan method relative to control
[3] = molecular target: Phosphatidylinositol 4-phosphate 5-kinase type-1 gamma (Homo sapiens) (UniProt O60331); assay: Binding affinity to wild-type human partial length PIP5K1C (M1 to T668 residues) expressed in HEK293 cells at 1 uM by Kinomescan method relative to control; type: cell-based
[4] = molecular target: Serine/threonine-protein kinase RIO2 (Homo sapiens) (UniProt Q9BVS4); assay: Binding affinity to wild-type human partial length RIOK2 (M1 to D313 residues) expressed in HEK293 cells at 1 uM by Kinomescan method relative to control; type: cell-based
[5] = molecular target: Interferon-induced, double-stranded RNA-activated protein kinase (Homo sapiens) (UniProt P19525); assay: Binding affinity to wild-type human partial length PRKR (F247 to C551 residues) expressed in Escherichia coli BL21 at 1 uM by Kinomescan method relative to control
[6] = molecular target: Cyclin-dependent kinase 8 (Homo sapiens) (UniProt P49336); assay: Binding affinity to wild-type human partial length CDK8 (M1 to T360 residues) expressed in Escherichia coli BL21 at 1 uM by Kinomescan method relative to control
[7] = molecular target: Tyrosine-protein kinase FRK (Homo sapiens) (UniProt P42685); assay: Binding affinity to wild-type human partial length FRK (A215 to F503 residues) expressed in Escherichia coli BL21 at 1 uM by Kinomescan method relative to control
[8] = molecular target: Protein kinase C epsilon type (Homo sapiens) (UniProt Q02156); assay: Binding affinity to wild-type human partial length PRKCE (A378 to P737 residues) expressed in HEK293 cells at 1 uM by Kinomescan method relative to control; type: cell-based
[9] = molecular target: Serine/threonine-protein kinase WNK2 (Homo sapiens) (UniProt Q9Y3S1); assay: Binding affinity to wild-type human partial length WNK2 (V47 to D482 residues) expressed in HEK293 cells at 1 uM by Kinomescan method relative to control; type: cell-based
[10] = molecular target: Ribosomal protein S6 kinase alpha-3 (Homo sapiens) (UniProt P51812); assay: Binding affinity to wild-type human partial length C-terminal RSK3 kinase domain 2 (V403 to K700 residues) expressed in Escherichia coli BL21 at 1 uM by Kinomescan method relative to control
[11] = test system: Tyrosine-protein kinase ABL1 (Homo sapiens), P00519 [Q252H]; assay: Binding affinity to human non-phosphorylated ABL1 Q252H mutant (S229 to K512 residues) expressed in HEK293 cells at 1 uM by Kinomescan method relative to control; type: cell-based
[12] = molecular target: Dual specificity mitogen-activated protein kinase kinase 2 (Homo sapiens) (UniProt P36507); assay: Binding affinity to wild-type human full length MEK2 (M1 to V400 residues) expressed in HEK293 cells at 1 uM by Kinomescan method relative to control; type: cell-based
Outline: (§1)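 Run as one kinome-wide competition binding panel with each compound at a single fixed concentration. Results were plotted as a kinome-wide selectivity map.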

[13] = molecular target: Activin receptor type-1B (Homo sapiens) (UniProt P36896); assay: Binding affinity to wild-type human ACVR1B (S187 to I505 residues) expressed in Escherichia coli BL21 at 1 uM by Kinomescan method relative to control
[14] = molecular target: Calcium/calmodulin-dependent protein kinase type II subunit beta (Homo sapiens) (UniProt Q13554); assay: Binding affinity to wild-type human partial length CAMK2B (M1 to Q380 residues) expressed in Escherichia coli BL21 at 1 uM by Kinomescan method relative to control
[15] = molecular target: Myosin light chain kinase family member 4 (Homo sapiens) (UniProt Q86YV6); assay: Binding affinity to wild-type human partial length MYLK4 (V79 to S380 residues) expressed in Escherichia coli BL21 at 1 uM by Kinomescan method relative to control
[16] = molecular target: Serine/threonine-protein kinase PRP4 homolog (Homo sapiens) (UniProt Q13523); assay: Binding affinity to wild-type human partial length PRP4 (D657 to I1007 residues) expressed in Escherichia coli BL21 at 1 uM by Kinomescan method relative to control
[17] = molecular target: Insulin receptor (Homo sapiens) (UniProt P06213); assay: Binding affinity to wild-type human partial length INSR (P997 to E1318 residues) expressed in HEK293 cells at 1 uM by Kinomescan method relative to control; type: cell-based
[18] = molecular target: Aurora kinase A (Homo sapiens) (UniProt O14965); assay: Binding affinity to wild-type human partial length AURKA (E122 to K401 residues) expressed in HEK293 cells at 1 uM by Kinomescan method relative to control; type: cell-based
Outline: (§2)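 Kinome-wide competition binding panel run by an outside provider, with each compound tested at a single concentration. Activity is read against the kinase panel.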

[19] = molecular target: Dual specificity tyrosine-phosphorylation-regulated kinase 2 (Homo sapiens) (UniProt Q92630); assay: Binding affinity to wild-type human full length DYRK2 (M1 to S528 residues) expressed in HEK293 cells at 1 uM by Kinomescan method relative to control; type: cell-based; outline: as §1
[20] = molecular target: Cyclin-dependent kinase-like 5 (Homo sapiens) (UniProt O76039); assay: Binding affinity to wild-type human partial length CDKL5 (M1 to S337 residues) expressed in HEK293 cells at 1 uM by Kinomescan method relative to control; type: cell-based
[21] = molecular target: Proto-oncogene tyrosine-protein kinase receptor Ret (Homo sapiens) (UniProt P07949); assay: Binding affinity to wild-type human partial length RET (E713 to D1014 residues) expressed in Escherichia coli BL21 at 1 uM by Kinomescan method relative to control
[22] = molecular target: Serine/threonine-protein kinase TNNI3K (Homo sapiens) (UniProt Q59H18); assay: Binding affinity to wild-type human full length TNNI3K (M1 to S835 residues) expressed in Escherichia coli BL21 at 1 uM by Kinomescan method relative to control; outline: as §2
[23] = molecular target: Beta-adrenergic receptor kinase 1 (Homo sapiens) (UniProt P25098); assay: Binding affinity to wild-type human full length GRK2 (M1 to L689 residues) expressed in HEK293 cells at 1 uM by Kinomescan method relative to control; type: cell-based; outline: as §1
[24] = molecular target: Serine/threonine-protein kinase PLK4 (Homo sapiens) (UniProt O00444); assay: Binding affinity to wild-type human partial length PLK4 (M1 to S273 residues) expressed in HEK293 cells at 1 uM by Kinomescan method relative to control; type: cell-based
[25] = molecular target: Calcium/calmodulin-dependent protein kinase type 1B (Homo sapiens) (UniProt Q6P2M8); assay: Binding affinity to wild-type human partial length CAMK1B (W9 to A311 residues) expressed in HEK293 cells at 1 uM by Kinomescan method relative to control; type: cell-based

Sequence of Insulin receptor (Homo sapiens) (P06213 28-758 limits assumed): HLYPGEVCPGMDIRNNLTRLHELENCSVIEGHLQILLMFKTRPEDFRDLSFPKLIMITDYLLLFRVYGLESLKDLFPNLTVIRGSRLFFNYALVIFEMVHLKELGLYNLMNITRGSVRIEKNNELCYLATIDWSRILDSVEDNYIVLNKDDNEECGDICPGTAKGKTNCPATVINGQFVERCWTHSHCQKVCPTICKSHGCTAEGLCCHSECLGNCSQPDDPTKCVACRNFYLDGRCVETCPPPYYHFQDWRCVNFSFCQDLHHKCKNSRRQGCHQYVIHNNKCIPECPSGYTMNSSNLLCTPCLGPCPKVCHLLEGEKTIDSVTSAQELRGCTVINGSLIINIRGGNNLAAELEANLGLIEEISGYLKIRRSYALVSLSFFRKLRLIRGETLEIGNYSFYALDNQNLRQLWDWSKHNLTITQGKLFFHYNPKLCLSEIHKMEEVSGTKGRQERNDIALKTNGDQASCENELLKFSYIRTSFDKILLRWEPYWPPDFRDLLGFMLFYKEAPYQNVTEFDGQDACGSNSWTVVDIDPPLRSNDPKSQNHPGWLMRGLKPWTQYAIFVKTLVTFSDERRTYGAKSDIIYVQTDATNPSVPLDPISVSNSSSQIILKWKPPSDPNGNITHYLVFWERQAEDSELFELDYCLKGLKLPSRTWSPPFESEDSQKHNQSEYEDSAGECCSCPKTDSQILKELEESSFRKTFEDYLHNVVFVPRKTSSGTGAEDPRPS
Sequence of Insulin receptor (Homo sapiens) (P06213 763-1382 limits assumed): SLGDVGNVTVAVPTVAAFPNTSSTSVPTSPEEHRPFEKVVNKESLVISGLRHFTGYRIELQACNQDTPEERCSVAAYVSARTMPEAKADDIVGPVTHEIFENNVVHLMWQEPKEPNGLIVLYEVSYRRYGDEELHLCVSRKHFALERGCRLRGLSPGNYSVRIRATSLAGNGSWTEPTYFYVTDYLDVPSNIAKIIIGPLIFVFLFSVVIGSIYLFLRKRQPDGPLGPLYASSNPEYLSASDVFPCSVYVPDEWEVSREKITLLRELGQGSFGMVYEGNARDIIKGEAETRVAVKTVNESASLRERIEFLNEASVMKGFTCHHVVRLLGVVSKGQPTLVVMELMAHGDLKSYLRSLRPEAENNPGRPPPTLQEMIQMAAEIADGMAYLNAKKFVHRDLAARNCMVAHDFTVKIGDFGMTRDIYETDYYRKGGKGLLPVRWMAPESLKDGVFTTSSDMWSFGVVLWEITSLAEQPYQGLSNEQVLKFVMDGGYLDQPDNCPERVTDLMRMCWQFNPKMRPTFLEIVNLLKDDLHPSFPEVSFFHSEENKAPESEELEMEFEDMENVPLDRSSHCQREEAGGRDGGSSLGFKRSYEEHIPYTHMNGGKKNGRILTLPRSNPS
Sequence of Protein kinase C epsilon type (Homo sapiens) (Q02156 whole entry, the tested form may be a part): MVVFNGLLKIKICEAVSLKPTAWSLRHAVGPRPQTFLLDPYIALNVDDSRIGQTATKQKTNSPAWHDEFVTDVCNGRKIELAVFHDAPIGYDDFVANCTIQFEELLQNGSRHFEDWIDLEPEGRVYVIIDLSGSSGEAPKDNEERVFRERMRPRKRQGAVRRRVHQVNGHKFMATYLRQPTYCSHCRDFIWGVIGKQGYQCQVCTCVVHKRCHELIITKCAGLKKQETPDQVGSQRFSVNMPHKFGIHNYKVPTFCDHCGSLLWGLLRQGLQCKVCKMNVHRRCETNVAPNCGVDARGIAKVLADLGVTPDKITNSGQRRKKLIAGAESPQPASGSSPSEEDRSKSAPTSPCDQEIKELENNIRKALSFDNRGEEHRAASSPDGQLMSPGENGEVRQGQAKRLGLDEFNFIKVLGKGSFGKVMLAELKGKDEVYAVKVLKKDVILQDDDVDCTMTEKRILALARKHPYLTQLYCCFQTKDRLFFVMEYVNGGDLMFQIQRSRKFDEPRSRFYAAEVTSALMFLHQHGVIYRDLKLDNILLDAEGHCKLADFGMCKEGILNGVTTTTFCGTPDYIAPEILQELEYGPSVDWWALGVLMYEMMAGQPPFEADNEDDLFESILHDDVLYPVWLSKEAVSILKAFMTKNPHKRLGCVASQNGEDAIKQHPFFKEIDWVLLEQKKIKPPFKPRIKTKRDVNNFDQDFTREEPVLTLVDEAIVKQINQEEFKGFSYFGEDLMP
Sequence of Cyclin-dependent kinase-like 5 (Homo sapiens) (O76039 whole entry, the tested form may be a part): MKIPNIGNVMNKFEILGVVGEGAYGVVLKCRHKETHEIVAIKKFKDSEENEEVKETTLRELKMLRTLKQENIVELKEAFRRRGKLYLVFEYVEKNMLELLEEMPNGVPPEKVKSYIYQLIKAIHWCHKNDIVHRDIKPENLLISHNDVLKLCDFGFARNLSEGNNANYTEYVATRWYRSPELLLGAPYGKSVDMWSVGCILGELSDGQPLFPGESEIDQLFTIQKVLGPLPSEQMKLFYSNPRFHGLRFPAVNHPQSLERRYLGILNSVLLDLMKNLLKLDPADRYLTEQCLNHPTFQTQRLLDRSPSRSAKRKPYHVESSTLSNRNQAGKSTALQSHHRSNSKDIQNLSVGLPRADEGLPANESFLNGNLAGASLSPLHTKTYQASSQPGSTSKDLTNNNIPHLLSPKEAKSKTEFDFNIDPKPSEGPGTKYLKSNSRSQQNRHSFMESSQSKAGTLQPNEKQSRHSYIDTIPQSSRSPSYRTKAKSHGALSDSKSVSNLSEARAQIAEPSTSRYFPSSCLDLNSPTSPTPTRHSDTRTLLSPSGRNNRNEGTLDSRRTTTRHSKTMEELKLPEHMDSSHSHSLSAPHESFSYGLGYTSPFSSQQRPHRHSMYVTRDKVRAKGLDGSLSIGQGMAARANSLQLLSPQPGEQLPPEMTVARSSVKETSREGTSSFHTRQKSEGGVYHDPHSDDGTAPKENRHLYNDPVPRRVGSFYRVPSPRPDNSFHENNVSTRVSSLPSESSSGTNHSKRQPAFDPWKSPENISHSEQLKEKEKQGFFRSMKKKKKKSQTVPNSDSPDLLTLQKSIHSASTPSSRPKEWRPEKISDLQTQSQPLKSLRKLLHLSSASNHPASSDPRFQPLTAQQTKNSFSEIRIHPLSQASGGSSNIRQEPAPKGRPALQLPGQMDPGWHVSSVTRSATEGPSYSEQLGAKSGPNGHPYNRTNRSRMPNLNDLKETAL
Sequence of Myosin light chain kinase family member 4 (Homo sapiens) (Q86YV6 whole entry, the tested form may be a part): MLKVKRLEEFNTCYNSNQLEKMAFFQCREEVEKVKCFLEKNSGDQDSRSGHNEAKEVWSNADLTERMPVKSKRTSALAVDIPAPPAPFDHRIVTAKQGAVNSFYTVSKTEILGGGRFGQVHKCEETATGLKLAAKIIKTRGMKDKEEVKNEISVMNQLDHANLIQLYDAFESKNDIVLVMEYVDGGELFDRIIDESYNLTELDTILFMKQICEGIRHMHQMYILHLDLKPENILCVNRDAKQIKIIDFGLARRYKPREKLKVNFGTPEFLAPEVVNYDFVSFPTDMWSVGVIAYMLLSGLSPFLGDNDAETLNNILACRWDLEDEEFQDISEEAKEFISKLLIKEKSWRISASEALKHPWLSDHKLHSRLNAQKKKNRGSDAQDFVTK
Sequence of Serine/threonine-protein kinase PRP4 homolog (Homo sapiens) (Q13523 whole entry, the tested form may be a part): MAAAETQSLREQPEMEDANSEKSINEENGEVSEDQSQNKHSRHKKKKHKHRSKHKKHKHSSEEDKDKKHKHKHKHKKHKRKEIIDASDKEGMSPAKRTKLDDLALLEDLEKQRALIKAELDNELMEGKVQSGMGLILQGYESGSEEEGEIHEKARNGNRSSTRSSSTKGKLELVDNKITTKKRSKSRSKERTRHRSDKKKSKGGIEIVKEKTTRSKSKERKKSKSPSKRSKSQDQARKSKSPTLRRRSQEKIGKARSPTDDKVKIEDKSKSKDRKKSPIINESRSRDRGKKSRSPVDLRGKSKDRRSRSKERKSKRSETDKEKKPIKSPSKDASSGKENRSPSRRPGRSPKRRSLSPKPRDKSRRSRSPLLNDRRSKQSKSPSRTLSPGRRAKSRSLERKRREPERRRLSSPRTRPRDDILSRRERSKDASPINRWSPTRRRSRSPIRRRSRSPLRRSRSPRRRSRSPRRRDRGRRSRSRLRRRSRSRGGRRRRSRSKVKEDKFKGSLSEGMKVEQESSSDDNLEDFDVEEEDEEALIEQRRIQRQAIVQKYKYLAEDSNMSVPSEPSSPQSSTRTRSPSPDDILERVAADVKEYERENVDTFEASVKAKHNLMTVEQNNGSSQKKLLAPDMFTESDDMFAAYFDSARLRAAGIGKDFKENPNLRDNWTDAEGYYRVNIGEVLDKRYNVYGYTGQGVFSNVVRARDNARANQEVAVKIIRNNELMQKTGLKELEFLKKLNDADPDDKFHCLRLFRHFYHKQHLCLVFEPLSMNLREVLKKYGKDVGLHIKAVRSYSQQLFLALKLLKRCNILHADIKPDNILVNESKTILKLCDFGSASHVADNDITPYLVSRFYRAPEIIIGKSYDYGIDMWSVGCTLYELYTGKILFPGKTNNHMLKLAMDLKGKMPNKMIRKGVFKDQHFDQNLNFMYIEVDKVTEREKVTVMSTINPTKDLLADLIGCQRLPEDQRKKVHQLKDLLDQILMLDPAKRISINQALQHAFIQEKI
Sequence of Aurora kinase A (Homo sapiens) (O14965 whole entry, the tested form may be a part): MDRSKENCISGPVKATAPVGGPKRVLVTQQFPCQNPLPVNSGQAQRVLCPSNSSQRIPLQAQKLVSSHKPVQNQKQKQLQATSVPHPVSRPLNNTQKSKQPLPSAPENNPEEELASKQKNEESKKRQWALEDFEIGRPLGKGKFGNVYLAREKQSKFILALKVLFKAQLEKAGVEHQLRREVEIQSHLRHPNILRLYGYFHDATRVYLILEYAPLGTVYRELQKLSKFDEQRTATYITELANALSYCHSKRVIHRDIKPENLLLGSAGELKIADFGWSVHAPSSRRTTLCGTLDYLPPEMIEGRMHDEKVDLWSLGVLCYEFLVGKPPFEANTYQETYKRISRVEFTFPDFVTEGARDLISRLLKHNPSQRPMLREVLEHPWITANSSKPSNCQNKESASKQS

For `CCC(=O)Nc1ccc(C(=O)Nc2ccc(Nc3ncc4c(n3)N(C)c3ccc(C)cc3C(=O)N4C)cc2)cc1`, the Activity [1] was 76%, the Activity [2] was 99% and the Activity [3] was 88%. It also gave an Activity [4] of 58%, an Activity [5] of 100% and an Activity [6] of 100%. The Activity [7] was 100%, the Activity [8] was 100% and the Activity [9] was 94%. The Activity [10] was 85%, the Activity [11] was 64% and the Activity [12] was 72%. It also gave an Activity [13] of 100%, an Activity [14] of 96% and an Activity [15] of 100%. It also gave an Activity [16] of 100%, an Activity [17] of 65% and an Activity [18] of 0.45%. The Activity [19] was 100%, the Activity [20] was 89% and the Activity [21] was 88%. It also gave an Activity [22] of 100%, an Activity [23] of 90% and an Activity [24] of 8.2%. For the same compound, the Activity [25] was 45%.

For `C=CC(=O)Nc1ccc(C(=O)Nc2ccc(Nc3ncc4c(n3)N(C)c3ccc(C)cc3C(=O)N4C)cc2)cc1`, the Activity [1] was 62%, the Activity [2] was 92% and the Activity [3] was 98%. For the same compound, the Activity [4] was 93%, the Activity [5] was 90% and the Activity [6] was 78%. The Activity [7] was 95%, the Activity [8] was 87% and the Activity [9] was 86%. For the same compound, the Activity [10] was 100%, the Activity [11] was 68% and the Activity [12] was 86%. It also gave an Activity [13] of 85%, an Activity [14] of 100% and an Activity [15] of 100%. It also gave an Activity [16] of 99%, an Activity [17] of 97% and an Activity [18] of 0%. For the same compound, the Activity [19] was 92%, the Activity [20] was 98% and the Activity [21] was 86%. The Activity [22] was 77%, the Activity [23] was 100% and the Activity [24] was 71%. For the same compound, the Activity [25] was 100%.
